Experimental data from ChEMBL document CHEMBL1165996, “Terpenoids from Salvia trijuga” (J Nat Prod, 2010).

How the values were obtained:
Assay type in all cases: functional, cell-based
[1] = system: MCF7; experiment: Cytotoxicity against human MCF7 cells after 48 hrs by MTT assay; details: MCF7, 48 h
In short: (§1)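 Cells seeded in 96-well plates 12 h before dosing, then continuously exposed to a range of compound concentrations for 48 h. MTT added for a further 4 h, then 20% SDS added and left 12 h at room temperature. OD read at 595 nm. IC50 calculated by the Reed and Muench method.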

[2] = system: HL-60; experiment: Cytotoxicity against human HL60 cells after 48 hrs by MTT assay; details: HL-60, 48 h; in short: as §1
[3] = system: A549; experiment: Cytotoxicity against human A549 cells after 48 hrs by MTT assay; details: A549, 48 h; in short: as §1
[4] = system: SW480; experiment: Cytotoxicity against human SW480 cells after 48 hrs by MTT assay; details: SW480, 48 h; in short: as §1
[5] = system: SMMC-7721; experiment: Cytotoxicity against human SMMC7721 cells after 48 hrs by MTT assay; details: SMMC-7721, 48 h; in short: as §1

Compound | IC50 [1] [µM] | IC50 [2] [µM] | IC50 [3] [µM] | IC50 [4] [µM] | IC50 [5] [µM]
C[C@@H]1CC[C@]2(C(=O)O)CC[C@]3(C)C(=CC[C@@H]4[C@@]5(C)C(CO)=CC(C)(C)[C@@H]5CC[C@]43C)[C@@H]2[C@]1(C)O [HYPTASIENIC ACID] | > 40 | 15.5 | 24.7 | 10.9 | 21
C/C=C(\C)C(=O)O[C@@H]1C/C(C)=C/CC[C@@]2(C)O[C@@H]2[C@@H](OC(=O)C(C)C(C)OC(C)=O)[C@H]1C(C)C (stereo not given in full) [TRIJUGIN I] | > 40 | 17.1 | > 40 | 24.9 | 34
